Test results published in ChEMBL document CHEMBL1124668, “Solid-phase synthesis of 16 potent (selective and nonselective) in vivo antagonists of oxytocin” (J Med Chem, 1989).
Starred links: 1 amine or outer side, 2 acyl side, 3 side chain; linkers in the order of their positions; H or OH if unused. Positions of bridges follow the written chain, without caps; N, C: chain ends. Non-standard residues stand in square brackets, D forms with d. Residues, ends and D or L forms follow the SMILES beside them. X1 = O=C(CC1(S[*:2])CCCCC1)[*:1]; Orn = NCCC[C@H](N)C(=O)O

Key:
Rattus norvegicus [1] = assay: (§1) Antivasopressor activity in vivo in phenoxybenzamine pre-treated rats.; assay type: functional, organism-based; conditions: read-out: pA2 (converted)
Method in brief: (§2)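 Rats pretreated with phenoxybenzamine, under urethane anesthesia; antagonist given iv; agonist USP Posterior Pituitary Reference Standard; read-out is pressor response. Effective dose (nmol/kg) is the dose that cuts the response to 2X units of agonist to that of 1X unit, interpolated semilogarithmically from bracketing doses. pA2 assumes a 67 mL/kg distribution volume. SEM is given where there are ≥4 independent estimates.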

Rattus norvegicus [2] = assay: Antioxytocic potencies (change in interuterine pressure) in vivo in estrogen pre-treated rats.; assay type: functional, organism-based; conditions: read-out: pA2 (converted)
Method in brief: (§3)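 Rats pretreated with estrogen, under urethane anesthesia; antagonist given iv; read-out is change in integrated intrauterine pressure; agonist synthetic oxytocin. Effective dose (nmol/kg) is the dose that cuts the response to 2X units of agonist to the response to 1X unit, interpolated on a semilog scale from doses above and below it. pA2 is derived assuming a 67 mL/kg distribution volume.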

Rattus norvegicus [3] = organism: Rattus norvegicus; assay: Antioxytoxic activity in vitro in isolated uteri from estrogen pretreated rats suspended in Mg supplemented Dyke-Hastings solution.; assay type: functional; conditions: read-out: pA2 (converted)
Method in brief: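 Isolated rat uterus in bath medium with Mg2+; agonist USP Posterior Pituitary Reference Standard. pA2 is the −log of the effective molar antagonist concentration that reduces the response to a dose of agonist to the response to half that dose. It is interpolated semilogarithmically from concentrations above and below it. SEM is given where there are ≥4 independent estimates.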

Rattus norvegicus [4] = organism: Rattus norvegicus; assay: Antioxytoxic activity in vitro in isolated uteri from estrogen pretreated rats suspended in Mg-free Dyke-Hastings solution.; conditions: read-out: pA2 (converted)
Rattus norvegicus [5] = assay: as §1; assay type: functional; method in brief: as §2
Rattus norvegicus [6] = assay: In vivo inhibition of estrogen induced changes in interuterine pressure in rats.; assay type: functional; method in brief: as §3
Rattus norvegicus [7] = assay: Antiantidiuretic activity in vivo in hydrated rats under ethanol anaesthesia.; assay type: functional, organism-based; conditions: Urine, read-out: pA2 (converted)
Method in brief: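 Hydrated rats under ethanol anaesthesia; antagonist given iv against the USP Posterior Pituitary Reference Standard as agonist. Effective dose (nmol/kg) is the dose that cuts the response to 2x units of agonist to equal the response to 1x unit. It is estimated by interpolation on a semilog scale between doses above and below it. pA2 assumes a volume of distribution of 67 mL/kg. Where SEM is given, n ≥4 estimates.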

Compound | Kb (Rattus norvegicus [1]) | Kb (Rattus norvegicus [2]) | Kb (Rattus norvegicus [3]) | Kb (Rattus norvegicus [4]) | ED (Rattus norvegicus [5]) | ED (Rattus norvegicus [6]) | Kb (Rattus norvegicus [7])
CC[C@H](C)[C@@H]1NC(=O)[C@H](Cc2ccc(OC)cc2)NC(=O)CC2(CCCCC2)SSC[C@@H](C(=O)N2CCC[C@H]2C(=O)N[C@@H](CCCN)C(=O)N[C@@H](C)C(N)=O)NC(=O)[C@H](CC(N)=O)NC(=O)[C@H]([C@@H](C)O)NC1=O [listing 1 of 2 here] | 112 nM | 34.7 nM | 6.31 nM | 24 nM | – | – | –
CC[C@H](C)[C@@H]1NC(=O)[C@H](Cc2ccc(OC)cc2)NC(=O)CC2(CCCCC2)SSC[C@@H](C(=O)N2CCC[C@H]2C(=O)N[C@@H](CCCN)C(=O)N[C@@H](C)C(N)=O)NC(=O)[C@H](CC(N)=O)NC(=O)[C@H]([C@@H](C)O)NC1=O [listing 2 of 2 here] | – | – | – | – | 8.1 nM/kg | 2.4 nM/kg | –
CC[C@H](C)[C@@H]1NC(=O)[C@@H](Cc2ccccc2)NC(=O)CC2(CCCCC2)SSC[C@@H](C(=O)N2CCC[C@H]2C(=O)N[C@@H](CCCN=C(N)N)C(=O)NCC(N)=O)NC(=O)[C@H](CC(N)=O)NC(=O)[C@H](C(C)C)NC1=O | 229 nM | 34.7 nM | 5.62 nM | 12.9 nM | – | – | 617 nM
CC[C@H](C)[C@@H]1NC(=O)[C@@H](Cc2ccc(OC)cc2)NC(=O)CC2(CCCCC2)SSC[C@@H](C(=O)N2CCC[C@H]2C(=O)N[C@@H](CCCN=C(N)N)C(=O)NCC(N)=O)NC(=O)[C@H](CC(N)=O)NC(=O)[C@H](C(C)C)NC1=O | 15.1 nM | 33.1 nM | 5.62 nM | 22.4 nM | – | – | 132 nM
CC[C@H](C)[C@@H]1NC(=O)[C@H](Cc2ccc(OC)cc2)NC(=O)CC2(CCCCC2)SSC[C@@H](C(=O)N2CCC[C@H]2C(=O)N[C@@H](CCCN)C(=O)N[C@@H](CCCN=C(N)N)C(N)=O)NC(=O)[C@H](CC(N)=O)NC(=O)[C@H]([C@@H](C)O)NC1=O [listing 1 of 2 here] | 11 nM | 28.8 nM | 5.5 nM | 20.4 nM | – | – | –
CC[C@H](C)[C@@H]1NC(=O)[C@H](Cc2ccc(OC)cc2)NC(=O)CC2(CCCCC2)SSC[C@@H](C(=O)N2CCC[C@H]2C(=O)N[C@@H](CCCN)C(=O)N[C@@H](CCCN=C(N)N)C(N)=O)NC(=O)[C@H](CC(N)=O)NC(=O)[C@H]([C@@H](C)O)NC1=O [listing 2 of 2 here] | – | – | – | – | 0.76 nM/kg | 2.3 nM/kg | –
CCOc1ccc(C[C@H]2NC(=O)CC3(CCCCC3)SSC[C@@H](C(=O)N3CCC[C@H]3C(=O)N[C@@H](CCCNC(N)=O)C(=O)NCC(N)=O)NC(=O)[C@H](CC(N)=O)NC(=O)[C@H](C(C)C)NC(=O)[C@H](Cc3ccccc3)NC2=O)cc1 | 11.7 nM | 25.7 nM | 14.8 nM | 2.45 nM | – | – | 309 nM
COc1ccc(C[C@H]2NC(=O)CC3(CCCCC3)SSC[C@@H](C(=O)N3CCC[C@H]3C(=O)N[C@@H](CCCN=C(N)N)C(=O)NCC(N)=O)NC(=O)[C@H](CC(N)=O)NC(=O)[C@H](CCC(N)=O)NC(=O)[C@H](Cc3ccccc3)NC2=O)cc1 | 5.37 nM | 33.9 nM | 4.79 nM | 13.5 nM | – | – | 105 nM
COc1ccc(C[C@@H]2NC(=O)CC3(CCCCC3)SSC[C@@H](C(=O)N3CCC[C@H]3C(=O)N[C@@H](CCCN=C(N)N)C(=O)NCC(N)=O)NC(=O)[C@H](CC(N)=O)NC(=O)[C@H](CCC(N)=O)NC(=O)[C@H](Cc3ccccc3)NC2=O)cc1 | – | – | – | – | 0.16 nM/kg | 17 nM/kg | –
COc1ccc(C[C@H]2NC(=O)CC3(CCCCC3)SSC[C@@H](C(=O)N3CCC[C@H]3C(=O)N[C@@H](CCCN=C(N)N)C(=O)NCC(N)=O)NC(=O)[C@H](CC(N)=O)NC(=O)[C@H](C(C)C)NC(=O)[C@H](Cc3ccccc3)NC2=O)cc1 | 3.31 nM | 26.9 nM | 14.8 nM | 11 nM | – | – | 17 nM
COc1ccc(C[C@H]2NC(=O)CC3(CCCCC3)SSC[C@@H](C(=O)N3CC=C[C@H]3C(=O)N[C@@H](CCCN=C(N)N)C(=O)NCC(N)=O)NC(=O)[C@H](CC(N)=O)NC(=O)[C@H](C(C)C)NC(=O)[C@H](Cc3ccccc3)NC2=O)cc1 | 8.32 nM | – | 110 nM | 13.2 nM | – | – | 24.5 nM
COc1ccc(C[C@@H]2NC(=O)CC3(CCCCC3)SSC[C@@H](C(=O)N3CCC[C@H]3C(=O)N[C@@H](CCCN=C(N)N)C(=O)NCC(N)=O)NC(=O)[C@H](CC(N)=O)NC(=O)[C@H](C(C)C)NC(=O)[C@H](Cc3ccccc3)NC2=O)cc1 | – | 115 nM | 13.5 nM | 4.37 nM | – | – | 44.7 nM
CC[C@H](C)[C@@H]1NC(=O)[C@H](Cc2ccc(OC)cc2)NC(=O)CC2(CCCCC2)SSC[C@@H](C(=O)N2CCC[C@H]2C(=O)N[C@@H](CCCN)C(=O)NCC(N)=O)NC(=O)[C@H](CC(N)=O)NC(=O)[C@H](CCC(N)=O)NC1=O (Y(Me)IQNCP[Orn]G-NH2; linker N-5 via X1) | 11 nM | 42.7 nM | 13.2 nM | 3.02 nM | – | – | –
CC[C@H](C)[C@@H]1NC(=O)[C@H](Cc2ccc(OC)cc2)NC(=O)CC2(CCCCC2)SSC[C@@H](C(=O)N2CCC[C@H]2C(=O)N[C@@H](CCCN)C(N)=O)NC(=O)[C@H](CC(N)=O)NC(=O)[C@H]([C@@H](C)O)NC1=O (Y(Me)ITNCP[Orn]-NH2; linker N-5 via X1) | 105 nM | 24.5 nM | 2.75 nM | 6.76 nM | – | – | ~1580 nM
CC[C@H](C)[C@@H]1NC(=O)[C@H](Cc2ccc(OC)cc2)NC(=O)CC2(CCCCC2)SSC[C@@H](C(=O)N2CCC[C@H]2C(=O)N[C@@H](CCCN)C(=O)O)NC(=O)[C@H](CC(N)=O)NC(=O)[C@H]([C@@H](C)O)NC1=O (Y(Me)ITNCP[Orn]-OH; linker N-5 via X1) | 331 nM | 20.4 nM | 5.75 nM | 12.9 nM | – | – | ~5010 nM
CC[C@H](C)[C@@H]1NC(=O)[C@H](Cc2ccc(OC)cc2)NC(=O)CC2(CCCCC2)SSC[C@@H](C(=O)N2CCC[C@H]2C(=O)N[C@@H](CCCN)C(=O)NCC(N)=O)NC(=O)[C@H](CC(N)=O)NC(=O)[C@H]([C@@H](C)O)NC1=O (Y(Me)ITNCP[Orn]G-NH2; linker N-5 via X1) | 141 nM | 28.2 nM | 3.89 nM | 9.55 nM | – | – | ~5010 nM
CC[C@H](C)[C@@H]1NC(=O)[C@H](Cc2ccc(OC)cc2)NC(=O)CC2(CCCCC2)SSC[C@@H](C(=O)N2CCC[C@H]2C(=O)N[C@@H](CCCN)C(=O)N[C@@H](CC(C)C)C(N)=O)NC(=O)[C@H](CC(N)=O)NC(=O)[C@H]([C@@H](C)O)NC1=O (Y(Me)ITNCP[Orn]L-NH2; linker N-5 via X1) | 407 nM | 26.9 nM | 3.47 nM | 16.6 nM | – | – | –
CC[C@H](C)[C@@H]1NC(=O)[C@H](Cc2ccc(OC)cc2)NC(=O)CC2(CCCCC2)SSC[C@@H](C(=O)N2CCC[C@H]2C(=O)N[C@@H](CCCN)C(=O)N[C@@H](Cc2ccc(O)cc2)C(N)=O)NC(=O)[C@H](CC(N)=O)NC(=O)[C@H]([C@@H](C)O)NC1=O (Y(Me)ITNCP[Orn]Y-NH2; linker N-5 via X1) | 95.5 nM | 14.8 nM | 5.25 nM | 23.4 nM | – | – | –
CCOc1ccc(C[C@H]2NC(=O)CC3(CCCCC3)SSC[C@@H](C(=O)N3CCC[C@H]3C(=O)N[C@@H](CCCN=C(N)N)C(=O)NCC(N)=O)NC(=O)[C@H](CC(N)=O)NC(=O)[C@H](C(C)C)NC(=O)[C@H](Cc3ccccc3)NC2=O)cc1 ([dY](Et)FVNCPRG-NH2; linker N-5 via X1) | 6.03 nM | 33.9 nM | – | – | – | – | 15.5 nM
CC[C@H](C)[C@@H]1NC(=O)C(Cc2ccc(OC)cc2)NC(=O)CC2(CCCCC2)SSC[C@@H](C(=O)N2CCC[C@H]2C(=O)N[C@@H](CCCN=C(N)N)C(=O)NCC(N)=O)NC(=O)[C@H](CC(N)=O)NC(=O)[C@H](CCC(N)=O)NC1=O (stereo in doubt) | 8.32 nM | 15.8 nM | 3.24 nM | 1.91 nM | – | – | –
CC[C@H](C)[C@@H]1NC(=O)C(Cc2ccc(OC)cc2)NC(=O)CC(C)(C)SSC[C@@H](C(=O)N2CCC[C@H]2C(=O)N[C@@H](CCCN=C(N)N)C(=O)NCC(N)=O)NC(=O)[C@H](CC(N)=O)NC(=O)[C@H](C(C)C)NC1=O (stereo in doubt) | 3.47 nM | 26.9 nM | 7.76 nM | 17.8 nM | – | – | –
CC[C@H](C)[C@@H]1NC(=O)C(Cc2ccc(OC)cc2)NC(=O)CC(C)(C)SSC[C@@H](C(=O)N2CCC[C@H]2C(=O)N[C@@H](CCCN=C(N)N)C(=O)NCC(N)=O)NC(=O)[C@H](CC(N)=O)NC(=O)[C@H](CCC(N)=O)NC1=O (stereo in doubt) | 3.55 nM | 24.5 nM | 1.95 nM | 0.759 nM | – | – | –
CC[C@H](C)[C@@H]1NC(=O)C(Cc2ccc(OC)cc2)NC(=O)CC2(CCCCC2)SSC[C@@H](C(=O)N2CCC[C@H]2C(=O)N[C@@H](CCCCN)C(=O)NCC(N)=O)NC(=O)[C@H](CC(N)=O)NC(=O)[C@H](CCC(N)=O)NC1=O (stereo in doubt) | 20.9 nM | 58.9 nM | 15.5 nM | 23.4 nM | – | – | –
